# Measurements from PMC3891043 (Canadian journal of chemistry, 2011).
# Marks after values point to notes of the source that are not given here.
# Assay: Photolysis quantum yields
# Type: physicochemical
# Details: for Φdis, disappearance quantum yield (pHP acetates) / Φdis, disappearance quantum yield (pHP diethyl phosphates): λ = 300 nm; for Φdis, disappearance quantum yield (pHP acetates): 20% aq CH3CN or DMSO; for Photochemical reactivity: photolysis in unbuffered H2O
# Outline: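 Caged compound (1–9 mmol/L) plus internal standard (caffeine or 4-acetamidophenol) in water, buffer or solvent, in a quartz tube. Irradiated in a Rayonet carousel (two 15 W, 3000 Å Hg lamps), with ferrioxalate actinometry. Aliquots taken every 30 s up to 5 min, diluted and run on C18 LC-MS (water/methanol gradient with ammonium formate/formic acid), three injections each. Quantitation used calibration curves; Φ = concentration change / photons absorbed. 1H NMR in D2O confirmed products.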
# [1] = 300 nm, pH 7.3, HEPES (0.01 mol/L) and LiClO4 (0.1 mol/L)
# [2] = 300 nm, pH 8.2, HEPES (0.01 mol/L) and LiClO4 (0.1 mol/L)
# [3] = unbuffered 18 MΩ Ultrapure H2O, conversion <2%
smiles,measurement,setting,value
"CC(=O)OCC(=O)c1ccc(O)c(C#N)c1 [Compound 26, 2-(3-Cyano-4-hydroxyphenyl)-2-oxoethyl acetate]","Φdis, disappearance quantum yield (pHP acetates)",,0.08
"CCOP(=O)(OCC)OCC(=O)c1ccc(O)c(C(C)=O)c1 [Compound 32, 2-(3-Acetyl-4-hydroxyphenyl)-2-oxoethyl diethyl phosphate]","Φdis, disappearance quantum yield (pHP diethyl phosphates)",50% aq CH3CN,0.03
"CCOP(=O)(OCC)OCC(=O)c1ccc(O)c(OC)c1 [Compound 28, Diethyl (2-(4-hydroxy-3-methoxyphenyl)-2-oxoethyl) phosphate]","Φdis, disappearance quantum yield (pHP diethyl phosphates)",50% aq CH3CN,0.39
"NCCCC(=O)OCC(=O)c1ccc(O)c(O)c1.O=C(O)C(F)(F)F [Compound 4, 4-(2-(3,4-Dihydroxyphenyl)-2-oxoethoxy)-4-oxobutan-1-aminium-2,2,2-trifluoroacetate]",Photochemical reactivity,,"Note: NA, not available. All runs were low conversions to products (<2%). Standard deviations are <±0.02. 3-NO2 (12), 3-OH (4), and 2-OH (5) did not react under these conditions and are omitted. Unbuffered 18 MΩ Ultrapure H2O was used."
"CCOP(=O)(OCC)OCC(=O)c1cc(OC)c(O)c(OC)c1 [Compound 29, Diethyl (2-(4-hydroxy-3,5-dimethoxyphenyl)-2-oxoethyl) phosphate]","Φdis, disappearance quantum yield (pHP diethyl phosphates)",50% aq CH3CN,0.44 ^d
same,"Φdis, disappearance quantum yield","λ = 350 nm, 50% aq CH3CN",d Φdis = 0.13 at λ = 350 nm.
"CC(=O)OCC(=O)c1ccc(O)cc1C#N [Compound 25, 2-(2-Cyano-4-hydroxyphenyl)-2-oxoethyl acetate]","Φdis, disappearance quantum yield (pHP acetates)",,0.17
"NCCCC(=O)OCC(=O)c1ccc(O)c([N+](=O)[O-])c1.O=C(O)C(F)(F)F [Compound 12, 4-(2-(4-Hydroxy-3-nitrophenyl)-2-oxoethoxy)-4-oxobutan-1-aminium-2,2,2-trifluoroacetate]",Photochemical reactivity,,"Note: NA, not available. All runs were low conversions to products (<2%). Standard deviations are <±0.02. 3-NO2 (12), 3-OH (4), and 2-OH (5) did not react under these conditions and are omitted. Unbuffered 18 MΩ Ultrapure H2O was used."
"Cc1cc(C(=O)COC(=O)CCCN)cc(C)c1O.O=C(O)C(F)(F)F [Compound 8, 4-(2-(4-Hydroxy-3,5-dimethylphenyl)-2-oxoethoxy)-4-oxobutan-1-aminium-2,2,2-trifluoroacetate]","Φapp, quantum yield for the appearance of GABA",[1],0.17
same,"Φapp, quantum yield for the appearance of rearranged acid",[1],0.15
same,"Φdis, quantum yield for the disappearance of pHP GABA",[1],0.17
same,"Φapp, quantum yield for the appearance of GABA",[2],0.11
same,"Φapp, quantum yield for the appearance of rearranged acid",[2],0.09
same,"Φdis, quantum yield for the disappearance of pHP GABA",[2],0.11
same,"Φapp, quantum yield for the appearance of GABA",[3],0.14
same,"Φapp, quantum yield for the appearance of rearranged acid",[3],0.13
same,"Φdis, quantum yield for the disappearance of pHP GABA",[3],0.15
"NCCCC(=O)OCC(=O)c1ccc(O)cc1O.O=C(O)C(F)(F)F [Compound 5, 4-(2-(2,4-Dihydroxyphenyl)-2-oxoethoxy)-4-oxobutan-1-aminium-2,2,2-trifluoroacetate]",Photochemical reactivity,,"Note: NA, not available. All runs were low conversions to products (<2%). Standard deviations are <±0.02. 3-NO2 (12), 3-OH (4), and 2-OH (5) did not react under these conditions and are omitted. Unbuffered 18 MΩ Ultrapure H2O was used."
"Cc1cc(C(=O)COC(=O)CCCN)ccc1O.O=C(O)C(F)(F)F [Compound 6, 4-(2-(4-Hydroxy-3-methylphenyl)-2-oxoethoxy)-4-oxobutan-1-aminium-2,2,2-trifluoroacetate]","Φapp, quantum yield for the appearance of GABA",[1],0.16
same,"Φapp, quantum yield for the appearance of rearranged acid",[1],0.13
same,"Φdis, quantum yield for the disappearance of pHP GABA",[1],0.15
same,"Φapp, quantum yield for the appearance of GABA",[2],0.08
same,"Φapp, quantum yield for the appearance of rearranged acid",[2],0.06
same,"Φdis, quantum yield for the disappearance of pHP GABA",[2],0.08
same,"Φapp, quantum yield for the appearance of GABA",[3],0.14
same,"Φapp, quantum yield for the appearance of rearranged acid",[3],0.13
same,"Φdis, quantum yield for the disappearance of pHP GABA",[3],0.15
